Results reported in ChEMBL document CHEMBL1150775, “Synthesis and evaluation of estrogen agonism of diaryl 4,5-dihydroisoxazoles, 3-hydroxyketones, 3-methoxyketones, and 1,3-diketones: a compound set forming a 4D molecular library” (J Med Chem, 2008).
Where “and” joins values, the source holds several entries; their conditions need not be identical. Equal values may be shown once.

What was measured:
Assay type in all cases: cell-based
[1] = biological target: T1, Estrogen receptor (Homo sapiens) (UniProt P03372); experiment: Activation of human estrogen receptor alpha expressed in HEK293 cells at 10 uM beta-galactosidase reporter gene assay relative to control
T1 sequence (whole entry): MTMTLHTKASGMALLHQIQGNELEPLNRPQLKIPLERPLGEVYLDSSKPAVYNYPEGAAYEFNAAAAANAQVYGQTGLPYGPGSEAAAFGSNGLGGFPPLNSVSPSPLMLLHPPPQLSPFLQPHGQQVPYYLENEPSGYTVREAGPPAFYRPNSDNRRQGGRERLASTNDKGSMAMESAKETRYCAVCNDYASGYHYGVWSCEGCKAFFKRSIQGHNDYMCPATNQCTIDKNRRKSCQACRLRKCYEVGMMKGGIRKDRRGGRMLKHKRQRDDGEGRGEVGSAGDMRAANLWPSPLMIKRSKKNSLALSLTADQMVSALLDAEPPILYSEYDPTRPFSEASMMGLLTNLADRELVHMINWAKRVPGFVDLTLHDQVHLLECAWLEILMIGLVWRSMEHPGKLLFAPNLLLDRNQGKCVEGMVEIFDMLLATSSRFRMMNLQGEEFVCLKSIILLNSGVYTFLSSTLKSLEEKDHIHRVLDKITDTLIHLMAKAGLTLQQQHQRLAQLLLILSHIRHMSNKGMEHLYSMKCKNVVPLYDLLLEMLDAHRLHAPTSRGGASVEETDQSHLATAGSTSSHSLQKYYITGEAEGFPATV
In short: (§1)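 Luciferase reporter in transiently transfected HEK293 cells. Cells received 5 ng ERα or ERβ vector, ERE2-TATA luciferase reporter and pCMVβ by calcium phosphate for 4 h. Compound at 10 µM for 24 h in phenol-free medium with delipidated serum. β-Gal-normalized luciferase expressed as fold activation over vehicle (0.1% v/v). Means ± SEM of ≥3 transfections.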

[2] = biological target: T1, Estrogen receptor (Homo sapiens); experiment: Activation of human estrogen receptor alpha expressed in HEK293 cells at 10 uM by beta-galactosidase reporter gene assay relative to 3,17 beta-estradiol
In short: (§2)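 HEK293 cells seeded a day ahead in phenol-free DMEM with 5% delipidated FBS. Calcium phosphate transfection for 4 h with 5 ng ERα or ERβ expression vector, 75 ng pERE2TATA-LUC reporter and 20 ng pCMVβ control. Test compound at 10 µM (vehicle 0.1% v/v) for 24 h. Luciferase normalized to β-galactosidase. Activity = 100% × (test − vehicle)/(10 nM E2 − vehicle). Mean of ≥3 independent transfections.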

[3] = biological target: T1, Estrogen receptor (Homo sapiens); experiment: Activation of human estrogen receptor alpha expressed in HEK293 cells at 10 uM in presence of ICI-182780 beta-galactosidase reporter gene assay relative to control
In short: (§3)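 Antagonism format: transfection as for the agonist assay (ERα or ERβ vector, ERE2-TATA-LUC, pCMVβ; 4 h). Medium then contained 10 µM compound plus 1000 nM ICI-182,780 or vehicle for 24 h. β-Gal-normalized luciferase given as fold activation relative to vehicle. Means ± SEM of ≥3 independent transfections.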

[4] = biological target: Estrogen receptor beta (Homo sapiens) (UniProt Q92731); experiment: Activation of human estrogen receptor beta expressed in HEK293 cells at 10 uM beta-galactosidase reporter gene assay relative to 3,17-beta-estradiol; in short: as §2
[5] = biological target: Estrogen receptor beta (Homo sapiens) (UniProt Q92731); experiment: Activation of human estrogen receptor beta expressed in HEK293 cells at 10 uM beta-galactosidase reporter gene assay relative to control; in short: as §1
[6] = biological target: Estrogen receptor beta (Homo sapiens) (UniProt Q92731); experiment: Activation of human estrogen receptor beta expressed in HEK293 cells at 10 uM in presence of ICI-182781 beta-galactosidase reporter gene assay relative to control; in short: as §3

Estrogen receptor beta (Homo sapiens), sequence (Q92731 whole entry): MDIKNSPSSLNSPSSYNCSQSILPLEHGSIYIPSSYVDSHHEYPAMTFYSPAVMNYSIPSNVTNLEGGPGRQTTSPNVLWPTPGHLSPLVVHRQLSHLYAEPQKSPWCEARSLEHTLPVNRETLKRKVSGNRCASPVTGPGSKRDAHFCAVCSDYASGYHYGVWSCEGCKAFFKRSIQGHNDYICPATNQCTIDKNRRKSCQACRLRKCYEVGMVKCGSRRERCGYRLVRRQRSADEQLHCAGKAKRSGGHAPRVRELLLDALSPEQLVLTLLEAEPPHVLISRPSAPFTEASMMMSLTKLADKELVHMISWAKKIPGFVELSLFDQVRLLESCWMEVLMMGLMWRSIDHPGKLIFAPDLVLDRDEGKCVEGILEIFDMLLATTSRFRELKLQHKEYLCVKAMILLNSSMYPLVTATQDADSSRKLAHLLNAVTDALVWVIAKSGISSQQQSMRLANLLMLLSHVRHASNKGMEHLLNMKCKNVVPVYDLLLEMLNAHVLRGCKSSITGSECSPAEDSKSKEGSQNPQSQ

| Activity [1] | Activity [2] | Activity [3] | Activity [4] | Activity [5] | Activity [6] | Compound |
| --- | --- | --- | --- | --- | --- | --- |
| 126 | 43.9% | 1 | -0.4% |  |  | c1ccc(CCC2=NOC(CCc3ccccc3)C2)cc1 (single isomer, unassigned; 18b) |
| 8.7 | 24.3% | 1 | 1.4% |  |  | O=C(CCc1ccccc1)CC(=O)Cc1ccccc1 |
| 22.9 | 48.1% | 1.6 | 4.7% | 4.2 | 0.7 | COC(CC(=O)Cc1ccccc1)Cc1ccc2ccccc2c1 (racemic) |
|  | 7% |  | 1.2% |  |  | c1ccc(CCC2CC(Cc3ccccc3)=NO2)cc1 (configuration not stated) |
|  | 30.1% |  | 5.7% |  |  | O=C(CCc1ccccc1)CC(O)Cc1ccc(F)cc1 (configuration not stated) |
|  | 6.1% |  | -1.5% |  |  | O=C(CCCc1ccccc1)CC(=O)CCc1ccccc1 |
|  | 8.4% |  | 1.7% |  |  | O=C(Cc1ccccc1)CC(O)Cc1ccccc1 (configuration not stated) |
|  | 82% |  | 3.4% |  |  | Oc1ccccc1CCC1=NOC(Cc2ccc(F)cc2)C1 (single isomer, unassigned; 73a) |
|  | 16.2% |  | 1% |  |  | O=C(CCc1ccccc1)CC(O)CCc1ccccc1 (configuration not stated) |
|  | 11.1% |  | -2.4% |  |  | Oc1ccccc1CCC1=NOC(Cc2ccc(F)cc2)C1 (single isomer, unassigned; 73b) |
|  | 0.6% |  | 0.3% |  |  | O=C(CCc1ccccc1)CC(=O)CCc1ccccc1 |
|  | -6% |  | 0% |  |  | CS(C)=C(C(=O)CCCc1ccccc1)C(=O)c1ccccc1 |
|  | 12.1% |  | 1.7% |  |  | O=C(CCc1ccccc1)CC(O)Cc1cccc2ccccc12 (configuration not stated) |
|  | 59.3% |  | 28.2% |  |  | O=C(CCCc1ccccc1)CC(O)c1ccccc1 (single isomer, unassigned; 24b) |
|  | 111% |  | 18.4% |  |  | Oc1ccccc1CCC1=NOC(Cc2ccccc2)C1 (configuration not stated) |
|  | 3.5% |  | -0.5% |  |  | COc1ccccc1CC(=O)CC(Cc1ccc2ccccc2c1)OC (single isomer, unassigned; 66a) |
|  | 1.6% |  | -0.8% |  |  | COc1ccc(CC(O)CC(=O)CCc2ccccc2)cc1 (single isomer, unassigned; 54a) |
|  | 0.8% |  | 1.6% |  |  | O=C(Cc1ccccc1)CC(O)c1ccccc1 (configuration not stated) |
|  | 0.2% |  | -0.6% |  |  | COC(CC(=O)Cc1ccc(F)cc1)Cc1cccc2ccccc12 (single isomer, unassigned; 62a) |
|  | 13% |  | 3.8% |  |  | c1ccc(CCC2=NOC(Cc3ccc4ccccc4c3)C2)cc1 (single isomer, unassigned; 53b) |
|  | 35.5% |  | 2% |  |  | COC(CC(=O)CCc1ccccc1)Cc1cccc2ccccc12 (configuration not stated) |
|  | 0.3% |  | 18.4% |  |  | COC(CC(=O)c1ccccc1)Cc1ccccc1 (configuration not stated) |
| 26.1 | 23.9% | 1.1 | 0.4% |  |  | COC(CC(=O)Cc1cccc2ccccc12)Cc1cccc2ccccc12 (single isomer, unassigned; 64b) |
|  | 81.4% and 76.2% |  | 4.1% and 12% |  |  | Oc1ccc(CCC2=NOC(Cc3ccc(O)cc3)C2)cc1 (configuration not stated) |
|  | 24.7% |  | 9.1% |  |  | O=C(CCCc1ccccc1)CC(O)Cc1ccccc1 (configuration not stated) |
|  | 20.1% |  | 20.1% |  |  | O=C(CCc1ccccc1)CC(O)Cc1ccc2ccccc2c1 (single isomer, unassigned; 57b) |
